# From ChEMBL document CHEMBL4049418, “6-OH-Phenanthroquinolizidine Alkaloid and Its Derivatives Exert Potent Anticancer Activity by Delaying S Phase Progression” (J Med Chem, 2017)
# What was measured:
# A549 = assay: Antiproliferative activity against human A549 cells assessed as reduction in viability after 72 hrs by SRB assay; format: functional, cell-based; conditions: A549, 72 h
# Procedure, shortened: (§1)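 Cells seeded and dosed in triplicate for 72 h. Suspension lines (HL-60, K-562, K562/ADR, HL-60/MX2) were read by MTT: 5 mg/mL MTT stock added, 4 h at 37 °C, formazan dissolved in 10% SDS/5% isobutanol/10 mM HCl, A570. Adherent lines were read by SRB: fixed with cold 10% TCA, stained with 0.4% SRB in 1% acetic acid, A540. IC50 from four-parameter logistic fit; mean of ≥3 independent experiments.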
# Bel-7402 = assay: Antiproliferative activity against human Bel7402 cells assessed as reduction in viability after 72 hrs by SRB assay; format: functional, cell-based; conditions: Bel-7402, 72 h; procedure, shortened: as §1
# KB = assay: Antiproliferative activity against human KB cells after 72 hrs by SRB assay; format: functional, cell-based; procedure, shortened: as §1
# [1] = Antiproliferative activity against human KB/VCR cells after 72 hrs by SRB assay; format: functional, cell-based; procedure, shortened: as §1
# [2] = Resistance factor, ratio of IC50 for human KB/VCR cells to IC50 for human KB cells; format: functional
# Procedure, shortened: (§2)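 72 h treatment in triplicate; suspended lines (HL-60, K-562, K562/ADR, HL-60/MX2) read by MTT (4 h, SDS/isobutanol/HCl solubilization, 570 nm); adherent KB and KB/VCR (MEM, 10% FBS) by SRB after TCA fixation (540 nm); IC₅₀ by four-parameter logistic fit, mean of ≥3 independent experiments.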
# HL-60 = assay: Antiproliferative activity against human HL60 cells after 72 hrs by MTT assay; format: functional, cell-based; conditions: HL-60, 72 h; procedure, shortened: as §1
# HL60/MX2 = assay: Antiproliferative activity against human HL60/MX2 cells after 72 hrs by MTT assay; format: functional, cell-based; conditions: HL60/MX2, 72 h; procedure, shortened: as §1
# [3] = Resistance factor, ratio of IC50 for human HL60/MX2 cells to IC50 for human HL60 cells; format: functional; procedure, shortened: as §2
# K562 = assay: Antiproliferative activity against human K562 cells after 72 hrs by MTT assay; format: functional, cell-based; conditions: K562, 72 h; procedure, shortened: as §1
# K562/Adr = assay: Antiproliferative activity against human K562/ADR cells after 72 hrs by MTT assay; format: functional, cell-based; procedure, shortened: as §1
# [4] = Resistance factor, ratio of IC50 for human K562/ADR cells to IC50 for human K562 cells; format: functional; procedure, shortened: as §2
# MRC5 = assay: Antiproliferative activity against human MRC5 cells assessed as reduction in viability after 72 hrs by SRB assay; format: cell-based; conditions: MRC5, 72 h; procedure, shortened: as §1
# [5] = Antiproliferative activity against human MRC9 cells assessed as reduction in viability after 72 hrs by SRB assay; format: cell-based; conditions: MRC9, 72 h; procedure, shortened: as §1
# L02 = assay: Antiproliferative activity against human LO2 cells assessed as reduction in viability after 72 hrs by SRB assay; format: cell-based; conditions: L02, 72 h; procedure, shortened: as §1
# [6] = Selectivity ratio of IC50 for human MRC5 cells to IC50 for human A549 cells
# Procedure, shortened: (§3)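 SRB assay: A549 (F-12, 10% FBS) and MRC-5/MRC-9 (EMEM, 10% FBS) treated in triplicate 72 h, fixed with ice-cold 10% TCA, stained with 0.4% SRB in 1% acetic acid, absorbance 540 nm; IC₅₀ by four-parameter logistic fit, mean of ≥3 independent experiments.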
# [7] = Selectivity ratio of IC50 for human MRC9 cells to IC50 for human A549 cells; procedure, shortened: as §3
# [8] = Cytotoxicity against Sprague-Dawley rat primary neuronal cells assessed as reduction in cell viability after 24 hrs by MTT assay; format: cell-based
# [9] = Cytotoxicity against Sprague-Dawley rat primary neuronal cells assessed as reduction in cell viability at 300 nM after 24 hrs by MTT assay; format: cell-based; conditions: read-out: INH
SMILES,IC50 (A549),IC50 (Bel-7402),also measured
COc1cc2c3c(c4ccc(O)cc4c2cc1OC)CN1CCCC[C@H]1C3,182 nM,320 nM,
COc1cc2c3c(c4ccc(OC(=O)C5CC5)cc4c2cc1OC)CN1CCCCC1C3 (centres undefined),30 nM,29 nM,
COc1cc2c3c(c4ccc(OCc5ccccc5)cc4c2cc1OC)CN1CCCCC1C3O (racemic),1530 nM,917 nM,
COc1cc2c3c(c4ccc(OC(=O)c5cccs5)cc4c2cc1OC)CN1CCCCC1C3 (centres undefined),115 nM,79 nM,
COc1cc2c3c(c4ccc(OC(=O)c5ccco5)cc4c2cc1OC)CN1CCCCC1C3 (centres undefined),52 nM,59 nM,
CC[C@]1(O)C[C@H]2CN(CCc3c([nH]c4ccccc34)[C@@](C(=O)OC)(c3cc4c(cc3OC)N(C=O)[C@H]3[C@@](O)(C(=O)OC)[C@H](OC(C)=O)[C@]5(CC)C=CCN6CC[C@]43[C@@H]65)C2)C1 [VINCRISTINE],,,IC50 (KB): 0.2 nM; IC50 [1]: 239 nM; Ratio IC50 [2]: 1193.5
CCOC(=O)COc1ccc2c3c(c4cc(OC)c(OC)cc4c2c1)CC1CCCCN1C3 (centres undefined),458 nM,411 nM,
C#CCOc1ccc2c3c(c4cc(OC)c(OC)cc4c2c1)CC1CCCCN1C3 (centres undefined),30 nM,33 nM,
Cl.Cl.O=C1c2c(O)ccc(O)c2C(=O)c2c(NCCNCCO)ccc(NCCNCCO)c21 [MITOXANTRONE HYDROCHLORIDE],,,IC50 (HL-60): 7.2 nM; IC50 (HL60/MX2): 351 nM; Ratio IC50 [3]: 48.7
COc1cc2c3c(c4ccc(OC(=O)c5cccnc5)cc4c2cc1OC)CN1CCCCC1C3 (centres undefined),277 nM,238 nM,
COc1cc2c3c(c4ccc(OC(=O)C(C)(C)C)cc4c2cc1OC)CN1CCCCC1C3 (centres undefined),103 nM,136 nM,
COc1cccc2c1C(=O)c1c(O)c3c(c(O)c1C2=O)C[C@@](O)(C(=O)CO)C[C@@H]3O[C@H]1C[C@H](N)[C@H](O)[C@H](C)O1.Cl [DOXORUBICIN HYDROCHLORIDE],,,IC50 (K562): 77.7 nM; IC50 (K562/Adr): 3310 nM; Ratio IC50 [4]: 42.6
COc1cc2c3c(c4ccc(OCCOC(=O)[C@H](C)N)cc4c2cc1OC)CN1CCCCC1C3 (some centres undefined),49 nM,47 nM,
COc1cc2c3c(c4ccc(OC(=O)C5CCCCC5)cc4c2cc1OC)CN1CCCCC1C3 (centres undefined),191 nM,115 nM,

# More lines, main results first:
IC50 (A549),IC50 (Bel-7402),SMILES,also measured
29 nM,20 nM,COc1cc2c3c(c4ccc(OC(=O)c5cccc6nnsc56)cc4c2cc1OC)CN1CCCCC1C3 (centres undefined),
16 nM,14 nM,COc1cc2c3c(c4ccc(OCC(N)=O)cc4c2cc1OC)CN1CCCCC1C3 (centres undefined),
22 nM,23 nM,COc1cc2c3c(c4ccc(OC(C)=O)cc4c2cc1OC)CN1CCCCC1C3 (centres undefined),
1.2 to 2.9 nM,3.4 to 3.5 nM,COc1cc2c3c(c4ccc(O)cc4c2cc1OC)CN1CCCCC1C3 (racemic),
12.9 nM,25.8 nM,COc1cc2c3c(c4ccc(OCC#N)cc4c2cc1OC)CN1CCCC[C@H]1C3,
1 to 3 nM,2.2 to 6 nM,COc1cc2c3c(c4ccc(OCC#N)cc4c2cc1OC)CN1CCCCC1C3 (racemic),
0.8 nM,2.4 nM,COc1cc2c3c(c4ccc(OCC#N)cc4c2cc1OC)CN1CCCC[C@@H]1C3,"IC50 (MRC5): 3.2 nM; IC50 [5]: 2.7 nM; IC50 (L02): 3.9 nM; Ratio IC50 [6]: 3 - 4; Ratio IC50 [7]: 3 - 4; inhibition (INH) [8]: Dose-dependent effect; cytotoxicity at 24 h, 0.3 µM [9]: 50%"
12 nM,8 nM,COc1cc2c3c(c4ccc(O)cc4c2cc1OC)CN1CCCCC1C3O (racemic),
